Values belong to the compound of their own block, whether it stands above or below them. Activity calls are given as the source filed them. The calls are words filed in the database; no cut-off is given here. Starred links: 1 amine or outer side, 2 acyl side, 3 side chain; linkers in the order of their positions; H or OH if unused. Positions of bridges follow the written chain, without caps; N, C: chain ends. Residues, ends and D or L forms follow the SMILES beside them. TBMB = c1c(C[*:1])cc(C[*:3])cc1C[*:2]
Tests used:
[1] = Binding affinity to beta-lactamase
[2] = molecular target: Receptor tyrosine-protein kinase erbB-2 (Homo sapiens, UniProt P04626); assay: Binding affinity to ErbB-2
[3] = molecular target: T1, Plasma kallikrein (Homo sapiens, UniProt P03952); assay: Inhibition of kallikrein-mediated intrinsic coagulation pathway in human plasma assessed as reduction in factor 12a generation at 160 nM by colorimetric assay; type: cell-free
In short: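 Human plasma was triggered with kaolin to start the intrinsic pathway. Factor XIIa activity was then read with a colorimetric substrate.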

[4] = Chemical stability of compound assessed as drug cleavage in presence of plasma kallikrein after 24 hrs at 37 degC by mass spectrometric analysis; type: physicochemical; details: read-out: Activity
In short: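 The peptide was incubated with human plasma kallikrein. Cleavage was detected by mass spectrometry as an 18 Da mass gain, and the cleaved fraction was estimated.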

[5] = Chemical stability assessed as compound cleavage in presence of Aeromonas proteolytica by mass spectrometric analysis; type: physicochemical
In short: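 The kallikrein-cleaved peptide was incubated with leucyl aminopeptidase from Aeromonas proteolytica. The products were analysed by mass spectrometry to locate the cleavage site.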

[6] = molecular target: T2, Deoxyribonuclease-2-alpha (Homo sapiens, UniProt O00115); assay: Binding affinity to Dnase 2
T2 sequence (O00115 whole entry): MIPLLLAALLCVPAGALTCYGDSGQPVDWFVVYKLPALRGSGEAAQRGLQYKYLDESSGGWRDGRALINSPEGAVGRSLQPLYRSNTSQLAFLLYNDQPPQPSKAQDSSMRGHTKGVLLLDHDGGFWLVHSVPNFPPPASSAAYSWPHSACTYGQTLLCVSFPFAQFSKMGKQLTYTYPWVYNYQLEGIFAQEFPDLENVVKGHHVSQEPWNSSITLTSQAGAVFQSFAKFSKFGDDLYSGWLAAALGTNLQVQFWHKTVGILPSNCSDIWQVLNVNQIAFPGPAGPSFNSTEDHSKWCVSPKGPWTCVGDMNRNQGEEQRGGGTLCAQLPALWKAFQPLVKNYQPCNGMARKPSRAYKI

[7] = molecular target: T3, Kallikrein-2 (Homo sapiens, UniProt P20151); assay: Binding affinity to human kallikrein 2
T3 sequence (P20151 whole entry): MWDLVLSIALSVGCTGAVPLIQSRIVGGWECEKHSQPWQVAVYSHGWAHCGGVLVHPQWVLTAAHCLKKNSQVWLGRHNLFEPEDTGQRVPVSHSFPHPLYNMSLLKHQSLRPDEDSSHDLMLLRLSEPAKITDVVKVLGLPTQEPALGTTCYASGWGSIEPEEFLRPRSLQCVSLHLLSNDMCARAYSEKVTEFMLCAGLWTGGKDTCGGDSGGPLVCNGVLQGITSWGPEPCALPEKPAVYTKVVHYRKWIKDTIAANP

[8] = Binding affinity to chymotrypsin
[9] = molecular target: Coagulation factor VII/tissue factor (Homo sapiens, UniProt P08709); assay: Binding affinity to tissue factor/factor 7a; type: protein-complex assay
[10] = molecular target: Urokinase-type plasminogen activator (Homo sapiens, UniProt P00749); assay: Binding affinity to urokinase-type plasminogen activator
[11] = molecular target: Plasma kallikrein (Mus musculus) (UniProt P26262); assay: Inhibition of mouse plasma kallikrein at 10 uM using Z-Phe-Arg-AMC substrate after 30 mins by spectrophotometric assay; type: cell-free
[12] = molecular target: T1, Plasma kallikrein; assay: Inhibition of human plasma kallikrein using Z-Phe-Arg-AMC substrate after 30 mins by spectrophotometric assay
[13] = molecular target: Coagulation factor XI (Homo sapiens) (UniProt P03951); assay: Inhibition of human factor 11a at 10 uM using Z-Phe-Arg-AMC substrate after 30 mins by spectrophotometric assay
[14] = molecular target: Prothrombin (Homo sapiens) (UniProt P00734); assay: Inhibition of human thrombin at 10 uM using Boc-Phe-Ser-Arg-AMC substrate after 30 mins by spectrophotometric assay
[15] = molecular target: T4, Prostate-specific antigen (Homo sapiens, UniProt P07288); assay: Binding affinity to prostate specific antigen
T4 sequence (P07288 whole entry): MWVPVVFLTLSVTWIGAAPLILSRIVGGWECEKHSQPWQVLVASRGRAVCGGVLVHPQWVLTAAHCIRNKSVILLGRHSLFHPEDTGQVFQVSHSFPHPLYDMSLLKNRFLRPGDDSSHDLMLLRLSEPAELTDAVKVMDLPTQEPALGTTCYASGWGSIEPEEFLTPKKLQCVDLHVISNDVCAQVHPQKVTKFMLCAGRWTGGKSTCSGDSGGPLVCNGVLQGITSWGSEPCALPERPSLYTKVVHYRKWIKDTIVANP

[16] = Binding affinity to urease
[17] = molecular target: Angiotensin-converting enzyme 2 (Homo sapiens, UniProt Q9BYF1); assay: Binding affinity to angiotensin converting enzyme 2
Chain of Angiotensin-converting enzyme 2 (Q9BYF1 whole entry): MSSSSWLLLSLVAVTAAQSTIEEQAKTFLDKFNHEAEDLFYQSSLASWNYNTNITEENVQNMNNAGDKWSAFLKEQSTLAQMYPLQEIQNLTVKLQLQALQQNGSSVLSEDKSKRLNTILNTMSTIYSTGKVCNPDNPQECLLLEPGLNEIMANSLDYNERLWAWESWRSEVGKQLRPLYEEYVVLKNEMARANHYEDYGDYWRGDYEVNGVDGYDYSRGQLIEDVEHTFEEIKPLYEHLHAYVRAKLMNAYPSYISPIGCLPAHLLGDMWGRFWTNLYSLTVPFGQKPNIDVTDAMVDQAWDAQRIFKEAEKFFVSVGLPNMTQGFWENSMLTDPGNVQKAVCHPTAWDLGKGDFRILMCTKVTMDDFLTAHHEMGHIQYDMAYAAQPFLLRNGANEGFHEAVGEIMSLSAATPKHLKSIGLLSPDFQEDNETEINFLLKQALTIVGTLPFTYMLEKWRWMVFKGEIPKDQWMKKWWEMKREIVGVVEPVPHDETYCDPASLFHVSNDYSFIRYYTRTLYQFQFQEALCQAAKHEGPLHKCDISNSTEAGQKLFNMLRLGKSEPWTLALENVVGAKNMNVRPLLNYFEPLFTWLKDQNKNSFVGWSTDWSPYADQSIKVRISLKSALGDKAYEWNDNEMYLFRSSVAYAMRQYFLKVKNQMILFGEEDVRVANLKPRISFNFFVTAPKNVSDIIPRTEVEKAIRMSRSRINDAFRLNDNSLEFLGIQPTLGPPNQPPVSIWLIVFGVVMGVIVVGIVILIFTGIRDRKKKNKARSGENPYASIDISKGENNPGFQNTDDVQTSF

T1 sequence (P03952 20-390 limits assumed): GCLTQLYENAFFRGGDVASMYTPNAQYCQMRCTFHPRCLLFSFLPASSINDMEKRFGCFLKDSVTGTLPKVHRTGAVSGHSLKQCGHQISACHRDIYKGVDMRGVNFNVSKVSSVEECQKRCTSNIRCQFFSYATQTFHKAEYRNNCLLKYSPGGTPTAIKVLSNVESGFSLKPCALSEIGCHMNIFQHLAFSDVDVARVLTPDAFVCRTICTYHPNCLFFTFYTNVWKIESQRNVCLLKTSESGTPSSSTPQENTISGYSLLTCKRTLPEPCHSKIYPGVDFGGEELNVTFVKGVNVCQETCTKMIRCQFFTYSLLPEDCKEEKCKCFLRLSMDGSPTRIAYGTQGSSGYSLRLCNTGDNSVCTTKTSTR
T1 sequence (P03952 391-638 limits assumed): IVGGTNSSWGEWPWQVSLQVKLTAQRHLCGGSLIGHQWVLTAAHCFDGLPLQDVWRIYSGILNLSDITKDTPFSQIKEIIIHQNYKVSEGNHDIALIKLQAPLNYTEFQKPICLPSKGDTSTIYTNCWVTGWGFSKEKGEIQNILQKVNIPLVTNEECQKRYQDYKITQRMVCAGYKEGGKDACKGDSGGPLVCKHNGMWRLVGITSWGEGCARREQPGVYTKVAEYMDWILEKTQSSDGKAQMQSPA
Chain of Coagulation factor XI (Homo sapiens) (P03951 19-387 limits assumed): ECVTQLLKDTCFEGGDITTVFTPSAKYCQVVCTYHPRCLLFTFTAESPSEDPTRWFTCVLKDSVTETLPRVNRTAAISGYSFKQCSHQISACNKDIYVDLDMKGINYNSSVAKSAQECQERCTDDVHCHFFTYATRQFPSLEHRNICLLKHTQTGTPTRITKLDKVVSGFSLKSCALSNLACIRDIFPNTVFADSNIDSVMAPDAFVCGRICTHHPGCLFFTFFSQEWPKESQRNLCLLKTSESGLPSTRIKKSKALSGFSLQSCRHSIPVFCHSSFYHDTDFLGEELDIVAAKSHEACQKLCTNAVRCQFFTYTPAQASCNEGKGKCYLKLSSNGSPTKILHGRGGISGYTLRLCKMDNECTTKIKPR
Chain of Coagulation factor XI (Homo sapiens) (P03951 388-625 limits assumed): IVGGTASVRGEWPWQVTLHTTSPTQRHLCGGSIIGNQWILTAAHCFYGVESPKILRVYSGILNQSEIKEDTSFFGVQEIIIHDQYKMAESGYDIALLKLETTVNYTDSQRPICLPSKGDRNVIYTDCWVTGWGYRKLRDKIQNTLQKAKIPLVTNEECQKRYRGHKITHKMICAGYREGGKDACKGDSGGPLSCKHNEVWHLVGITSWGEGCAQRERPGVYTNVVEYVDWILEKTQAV
Chain of Coagulation factor VII/tissue factor (P08709 61-212 limits assumed): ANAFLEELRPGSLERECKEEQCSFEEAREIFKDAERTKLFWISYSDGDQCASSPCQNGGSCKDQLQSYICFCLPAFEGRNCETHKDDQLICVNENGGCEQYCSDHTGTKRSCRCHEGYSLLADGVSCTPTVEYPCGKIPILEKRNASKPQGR
Chain of Coagulation factor VII/tissue factor (P08709 213-466 limits assumed): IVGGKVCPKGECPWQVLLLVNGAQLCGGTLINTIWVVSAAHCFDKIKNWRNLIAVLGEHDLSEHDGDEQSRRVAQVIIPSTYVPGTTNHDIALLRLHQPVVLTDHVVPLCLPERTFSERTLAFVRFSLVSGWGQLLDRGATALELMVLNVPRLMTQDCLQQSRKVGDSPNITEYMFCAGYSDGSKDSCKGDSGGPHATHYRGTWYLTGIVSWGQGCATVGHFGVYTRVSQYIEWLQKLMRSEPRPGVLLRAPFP
Chain of Coagulation factor VII/tissue factor (P13726 33-295 partner limits assumed): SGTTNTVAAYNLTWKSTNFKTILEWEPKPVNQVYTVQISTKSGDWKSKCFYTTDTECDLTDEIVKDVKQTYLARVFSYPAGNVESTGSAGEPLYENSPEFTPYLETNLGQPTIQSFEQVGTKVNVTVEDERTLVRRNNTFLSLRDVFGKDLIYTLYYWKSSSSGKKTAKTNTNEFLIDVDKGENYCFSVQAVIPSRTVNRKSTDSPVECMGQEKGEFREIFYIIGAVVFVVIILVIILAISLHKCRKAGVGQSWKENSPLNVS
Chain of Receptor tyrosine-protein kinase erbB-2 (P04626 whole entry): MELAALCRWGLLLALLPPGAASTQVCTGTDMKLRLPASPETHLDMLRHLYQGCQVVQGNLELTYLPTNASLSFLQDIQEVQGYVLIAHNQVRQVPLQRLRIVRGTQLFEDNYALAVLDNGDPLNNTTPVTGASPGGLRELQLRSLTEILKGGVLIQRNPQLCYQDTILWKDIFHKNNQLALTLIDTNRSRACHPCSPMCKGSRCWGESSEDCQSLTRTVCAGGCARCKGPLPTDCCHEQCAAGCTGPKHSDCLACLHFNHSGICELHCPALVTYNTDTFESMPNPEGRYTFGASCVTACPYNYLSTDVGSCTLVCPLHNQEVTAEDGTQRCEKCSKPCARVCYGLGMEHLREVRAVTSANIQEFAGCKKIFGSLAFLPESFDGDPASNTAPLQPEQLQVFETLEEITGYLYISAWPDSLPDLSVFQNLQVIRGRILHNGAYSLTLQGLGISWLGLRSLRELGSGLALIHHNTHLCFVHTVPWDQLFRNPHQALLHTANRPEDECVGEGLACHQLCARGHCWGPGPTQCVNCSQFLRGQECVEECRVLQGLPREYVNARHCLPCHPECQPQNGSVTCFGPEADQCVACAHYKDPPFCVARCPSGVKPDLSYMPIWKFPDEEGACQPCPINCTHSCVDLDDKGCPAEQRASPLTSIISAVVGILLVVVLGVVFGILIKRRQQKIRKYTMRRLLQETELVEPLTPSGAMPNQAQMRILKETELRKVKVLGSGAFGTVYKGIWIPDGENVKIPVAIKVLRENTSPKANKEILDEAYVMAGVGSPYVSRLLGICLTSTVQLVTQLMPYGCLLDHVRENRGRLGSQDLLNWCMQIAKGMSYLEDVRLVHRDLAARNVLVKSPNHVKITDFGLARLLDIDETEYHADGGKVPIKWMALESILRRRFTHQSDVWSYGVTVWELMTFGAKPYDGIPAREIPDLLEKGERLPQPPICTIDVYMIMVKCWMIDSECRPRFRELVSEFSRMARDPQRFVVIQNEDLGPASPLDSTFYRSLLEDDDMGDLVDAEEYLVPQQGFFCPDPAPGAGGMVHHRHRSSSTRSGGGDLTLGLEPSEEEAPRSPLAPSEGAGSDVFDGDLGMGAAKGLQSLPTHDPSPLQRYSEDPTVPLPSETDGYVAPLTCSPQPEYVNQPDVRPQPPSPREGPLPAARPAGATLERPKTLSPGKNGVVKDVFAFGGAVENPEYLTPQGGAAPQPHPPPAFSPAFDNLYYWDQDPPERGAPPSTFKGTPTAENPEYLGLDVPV
Chain of Plasma kallikrein (Mus musculus) (P26262 20-390 limits assumed): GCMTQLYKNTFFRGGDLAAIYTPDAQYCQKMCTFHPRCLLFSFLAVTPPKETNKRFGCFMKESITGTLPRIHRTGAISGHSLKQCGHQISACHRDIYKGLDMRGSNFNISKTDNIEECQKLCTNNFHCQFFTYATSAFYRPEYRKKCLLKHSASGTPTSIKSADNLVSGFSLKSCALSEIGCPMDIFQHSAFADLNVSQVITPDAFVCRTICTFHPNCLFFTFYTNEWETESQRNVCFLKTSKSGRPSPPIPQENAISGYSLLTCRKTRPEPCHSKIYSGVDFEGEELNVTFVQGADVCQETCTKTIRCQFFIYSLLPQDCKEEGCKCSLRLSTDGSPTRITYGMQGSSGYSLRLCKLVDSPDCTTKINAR
Chain of Plasma kallikrein (Mus musculus) (P26262 391-638 limits assumed): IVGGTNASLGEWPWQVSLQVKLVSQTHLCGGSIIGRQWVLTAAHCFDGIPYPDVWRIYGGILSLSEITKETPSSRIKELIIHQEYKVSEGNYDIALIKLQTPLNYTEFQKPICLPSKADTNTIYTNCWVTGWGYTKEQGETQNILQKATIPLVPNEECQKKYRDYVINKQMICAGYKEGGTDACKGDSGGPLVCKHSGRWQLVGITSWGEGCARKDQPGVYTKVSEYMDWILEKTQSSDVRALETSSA

Compound: CC(C)[C@H](NC(=O)[C@@H](N)CS)C(=O)N[C@@H](Cc1cnc[nH]1)C(=O)N[C@@H](CO)C(=O)N1CCC[C@H]1C(=O)N[C@@H](CC(N)=O)C(=O)N[C@@H](CCCNC(=N)N)C(=O)N[C@@H](CCC(=O)O)C(=O)N[C@@H](CS)C(=O)O (H-CVHSPNREC-OH)
IC50 [1]: 9000 nM

Compound: CC(C)C[C@H](NC(=O)[C@@H](NC(=O)[C@H](CCC(=O)O)NC(=O)[C@H](Cc1c[nH]c2ccccc12)NC(=O)[C@H](CCC(=O)O)NC(=O)[C@@H](N)CCC(=O)O)C(C)C)C(=O)N[C@@H](CS)C(=O)N[C@@H](Cc1c[nH]c2ccccc12)C(=O)N[C@H](C(=O)N[C@@H](Cc1c[nH]c2ccccc12)C(=O)N[C@@H](CCC(=O)O)C(=O)N[C@H](C(=O)N[C@@H](CS)C(=O)N[C@@H](CCC(=O)O)C(=O)N[C@@H](CCCN=C(N)N)C(=O)O)[C@@H](C)O)[C@@H](C)O (H-EEWEVLCWTWETCER-OH)
IC50 [9]: 1.5 nM

Compound: CSCC[C@H](NC(=O)[C@H](CCCNC(=N)N)NC(=O)[C@H](Cc1cnc[nH]1)NC(=O)[C@H](CC(N)=O)NC(=O)[C@H](CCC(=O)O)NC(=O)[C@H](CC(C)C)NC(=O)CNC(=O)[C@H](CCCNC(=N)N)NC(=O)[C@H](Cc1c[nH]c2ccccc12)NC(=O)[C@H](CO)NC(=O)[C@@H](N)CS)C(=O)N[C@@H](CS)C(=O)O
Ki [10]: 6700 nM

Compound: CC(C)C[C@H](NC(=O)[C@H](C)NC(=O)[C@H](CCC(=O)O)NC(=O)[C@H](CC(=O)O)NC(=O)[C@H](C)NC(=O)[C@@H]1CCCN1C(=O)[C@H](CS)NC(=O)[C@H](CC(N)=O)NC(=O)[C@H](CCCNC(=N)N)NC(=O)[C@H](Cc1ccccc1)NC(=O)[C@H](CCCNC(=N)N)NC(=O)[C@H](CC(=O)O)NC(=O)[C@H](CO)NC(=O)[C@H](CS)NC(=O)[C@H](C)N)C(=O)N[C@@H](CS)C(=O)NCC(N)=O (H-ACSDRFRNCPADEALCG-NH2)
inhibition [11]: inactive
IC50 [12]: > 10000 nM
inhibition [13]: inactive
inhibition [14]: inactive

Compound: CC(C)C[C@H](NC(=O)[C@H](Cc1ccc(O)cc1)NC(=O)[C@H](CCCNC(=N)N)NC(=O)[C@H](CO)NC(=O)[C@H](Cc1ccc(O)cc1)NC(=O)[C@H](C)NC(=O)[C@@H]1CCCN1C(=O)[C@@H](N)CS)C(=O)N[C@@H](CC(=O)O)C(=O)N[C@@H](CS)C(=O)O
Ki [10]: 400 nM

Compound: CC[C@H](C)[C@H](NC(=O)[C@H](CS)NC(=O)[C@H](Cc1ccc(O)cc1)NC(=O)[C@H](C)NC(=O)[C@@H](NC(=O)[C@@H](N)CS)C(C)C)C(=O)N[C@@H](CCC(=O)O)C(=O)N[C@@H](Cc1cnc[nH]1)C(=O)N[C@@H](Cc1cnc[nH]1)C(=O)N[C@@H](CS)C(=O)N[C@@H](Cc1c[nH]c2ccccc12)C(=O)N[C@H](C(=O)N[C@@H](CS)C(=O)O)[C@@H](C)O (H-CVAYCIEHHCWTC-OH)
Kd [15]: 2900 nM

Compound: H-YDFYWW-OH
IC50 [16]: 30000 nM

Now from value to compound:

Ki [2]: 30000 nM
Compound: CC(C)C[C@H](NC(=O)[C@H](CO)NC(=O)[C@H](Cc1ccc(O)cc1)NC(=O)[C@H](CS)NC(=O)[C@H](CS)NC(=O)[C@@H](N)CCCCN)C(=O)O (H-KCCYSL-OH)

inhibition [3]: Active
metabolised at 24 h [4]: 90%
Stability [5]: Unstable
Compound: CC(C)C[C@@H]1NC(=O)[C@H](C)NC(=O)[C@H](CCC(=O)O)NC(=O)[C@H](CC(=O)O)NC(=O)[C@H](C)NC(=O)[C@@H]2CCCN2C(=O)[C@@H]2CSCc3cc(cc(c3)CSC[C@@H](C(=O)NCC(N)=O)NC1=O)CSC[C@H](NC(=O)[C@H](C)N)C(=O)N[C@@H](CO)C(=O)N[C@@H](CC(=O)O)C(=O)N[C@@H](CCCNC(=N)N)C(=O)N[C@@H](Cc1ccccc1)C(=O)N[C@@H](CCCNC(=N)N)C(=O)N[C@@H](CC(N)=O)C(=O)N2 (H-ACSDRFRNCPADEALCG-NH2; linker 2-9-16 via TBMB)

Ki [6]: 200 nM
Compound: CC(C)C[C@H](NC(=O)[C@H](Cc1ccccc1)NC(=O)[C@H](Cc1c[nH]c2ccccc12)NC(=O)[C@H](CCC(N)=O)NC(=O)[C@H](CC(C)C)NC(=O)[C@H](CC(C)C)NC(=O)[C@H](CCCN=C(N)N)NC(=O)[C@H](CC(C)C)NC(=O)[C@@H](N)CS)C(=O)N[C@@H](Cc1c[nH]c2ccccc12)C(=O)N[C@@H](C)C(=O)N[C@@H](CS)C(=O)O (H-CLRLLQWFLWAC-OH)

IC50 [7]: 3400 nM
Compound: H-SRFKVWWAAF-OH

Ki [8]: 1000 nM
Compound: N=C(N)NCCC[C@H](NC(=O)[C@H](CS)NC(=O)[C@H](CCCNC(=N)N)NC(=O)[C@H](Cc1c[nH]c2ccccc12)NC(=O)[C@H](CO)NC(=O)[C@H](Cc1ccccc1)NC(=O)[C@H](CS)NC(=O)[C@@H](N)CS)C(=O)N[C@@H](CS)C(=O)O (H-CCFSWRCRC-OH)

Ki [17]: 2.8 nM
Compound: CC(C)C[C@H](NC(=O)[C@@H]1CCCN1C(=O)[C@H](CO)NC(=O)[C@H](CS)NC(=O)[C@H](Cc1cnc[nH]1)NC(=O)[C@H](CO)NC(=O)[C@H](Cc1ccc(O)cc1)NC(=O)[C@@H](CC(=O)O)NC(=O)CN)C(=O)N[C@@H](CCCNC(=N)N)C(=O)N[C@@H](Cc1ccc(O)cc1)C(=O)N[C@@H](Cc1ccc(O)cc1)C(=O)N1CCC[C@H]1C(=O)N[C@@H](Cc1c[nH]c2ccccc12)C(=O)N[C@@H](Cc1c[nH]c2ccccc12)C(=O)N[C@@H](CCCCN)C(=O)N[C@@H](CS)C(=O)N[C@H](C(=O)N[C@@H](Cc1ccc(O)cc1)C(=O)N1CCC[C@H]1C(=O)N[C@@H](CC(=O)O)C(=O)N1CCC[C@H]1C(=O)O)[C@@H](C)O

From ChEMBL document CHEMBL1240344, “Phage-encoded combinatorial chemical libraries based on bicyclic peptides” (Nat Chem Biol, 2009)
